The EternaBench riboswitch data

Tested on: MS2 coat protein
Assay: apparent Kd, MS2 coat protein; higher = weaker binding; RNA-MaP array; FMN 200 µM where present
How it was run: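 Stalled E. coli RNA polymerase transcribed the designs on Illumina sequencing-chip clusters. SNAP-549-labelled MS2 coat protein was titrated from 0.7 or 1.5 nM, doubling to 3 µM, without and then with constant ligand, in 100 mM Tris-HCl pH 7.5, 80 mM KCl, 4 mM MgCl2, BSA, DTT, yeast tRNA and Tween-20. Per-cluster binding curves were fitted to green signal normalised to red-channel RNA signal and control-cluster median Fmax. The apparent Kd is the median of the filtered fits.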

[1] = designed as: OFF switch for flavin mononucleotide, no ligand
[2] = ligand present: flavin mononucleotide, designed as: OFF switch for flavin mononucleotide
[3] = designed as: ON switch for flavin mononucleotide, no ligand
[4] = ligand present: flavin mononucleotide, designed as: ON switch for flavin mononucleotide

| Sequence | apparent Kd [1] [nM] | apparent Kd [2] [nM] | apparent Kd [3] [nM] | apparent Kd [4] [nM] |
| --- | --- | --- | --- | --- |
| AACAGUGCAAUAAUAAUAAGAUCUACAUGAGGAUCACCCAUGUAGGAUAUCGUCAGGAAUACUGACGAGAAGGACAUAGCACUG | 13.9 | 15.6 |  |  |
| CGAUGUUAUGUCAGGAUAUGCGUUGCGAAAGCAAUGCAGAAGGGACAUGAGGAUCACCCAUGUCCUAACCAUCG | 12.3 | 25.1 |  |  |
| CGAUGUUGUGUCAGGAUAUGCGUUGCGAAAGCAAUGUAGAAGGGACAUGAGGAUCACCCAUGUUCUAACCAUCG | 12.4 | 15.8 |  |  |
| AAUUAUUGAUGAGGAUAUUGUGGUGAAACACGACGAGAAGGCAUAUGUCACAUGAGGAUCACCCAUGUGAGCCUUGUGCAUAUA | 19.9 | 18.9 |  |  |
| UUUUUAUUUGCAGGAUAUUGUUUUUUAUUACUUCAAGAAGGGCAUUACAUGAGGAUCACCCAUGUCAUCCUAUGGUUUACUAGU | 10.6 | 10.4 |  |  |
| UUUUAACAUGAGGAUCACCCAUGUGAGGAUAUCGUUUUUUAUAUUAAUAUUAAUAAAACGAGAAGGCACAUUUU | 137 | 150 |  |  |
| AAAAAGCGAGGAUAUACAUGAGGAUCACCCAUGUGAGAGAAAAAAAGGAGAAAAAAAAGUAGAAGGCGCAAAAA | 61.6 | 72.2 |  |  |
| AUGCUAGUGUGAGGAUAUUAGACAUGAGGAUCACCCAUGUGUAAGAUCAUGACGAUCACGCAUGAUAAGAAGGUACAUUAGCAU | 54.6 | 99.7 |  |  |
| GAAAAACAUGAGGAUCACCCAUGUAAGGAUAUGCUGAAAAACACGGAAAAAACGUGCAGCAGAAGGUACAAAAG | 63.2 | 83.3 |  |  |
| AAGUUUUUACAAGGAUAUCAAUUGUUUCUAAAUUCAACAUGAGGAUCACCCAUGUAACAAUGGAGUGAGAAGGUGUGUUGGCAA |  |  | 86.8 | 141 |
| CUUUUGUGAGGAUAUUAGUAGUAAAAAAAUAAAAUUACUACUGAGAAGGCACAUGAGGAUCACCCAUGUUUCUC | 28.2 | 115 |  |  |
| UUUACAUUACGAGGAUAUCAAUUAUUUCAUGUAUGAGAAGGCGUUAUUUUUACUACCUUACAUGAGGAUCACCCAUGUUUCAUU |  |  | 62.8 | 27.8 |
| GAAUGUCGGGUAGGAUAUGACGUGCCACGGAGGUCAGAAGGGCCGCGACAUGAGGAUCACCCAUGUACUGUAUUCCUUUUUCAA | 24.3 | 67.4 |  |  |
| GUUUAGUGAGGAUAUGUGGCUUCGAUCGAGCGCGGUCUGCUACAGAAGGCACAUGAGGAUCACCCAUGUUUCUC | 118 | 424 |  |  |
| CGCUUUGUACAUGAGGAUCACCCAUGUUAAUAUGUGGUAGUCAGAAGGCAUUGUUUGAGAUAUUAUGAGGAUAUGAUUAGUCUG |  |  | 73.2 | 43.6 |
| GAAUAUUAGCAAGGAUAUCGGCUUACUAUAACUUUAUGCCCUGGGACAUGAGGAUCACCCAUGUACGAGAAGGUGCUUACUACA | 18.9 | 29.4 |  |  |
| AGAAAACAUGAGGAUCACCCAUGUAAGGAUAUGCUAAGGGUGGCUUCGGCCACCCAAUGCAGAAGGUACAAAUA | 49.6 | 59.7 |  |  |
| AAUAUGAGCUGGAAUAAAACCUUGACAUGAGGAUCACCCAUGUAGGAUAUCAGCACGAUAAGUGCUGAGAAGGACAACCAGCUC | 14.4 | 15.6 |  |  |
| ACGACGAAAGUCGAACGAUGUAGCAGAAGGACAUGAGGAUCACCCAUGUCAGCUGUGAAAACCAUGUAGGAUAUGCUACAUCGA | 38.5 | 291 |  |  |
| ACCAUACAUGAGGAUCACCCAUGUUAGGAUAUGAGAGACCCACAUAGUCCUGGUAGCAUCAGAAGGAGCAGGGU | 20.6 | 23.7 |  |  |
| UACAUGAGGAUCACCCAUGUUUUGUCGUGUAUGGUAUUUAUCUAGGAUAUCAAUGUAUUUAUUUAUGAGAAGGAGAAUAUUAAU | 41.1 | 39.3 |  |  |
| GCUCUACAUGAGGAUCACCCAUGUUCGGACGCACGAGGAUAUGCAUGGGCGAAAGCUGGUGCAGAAGGCGUGGGAC |  |  | 209 | 33.4 |
| AGUGUCAUCGAGAAGGCCUCAACAUGAGGAUCACCCAUGUUGUAAAAUGGGAGGAUAUCGAUGAUACAGCUACGUUUCGUAGCA |  |  | 11.3 | 4.88 |
| AAAACAUGAGGAUCACCCAUGUAAAGAACGGUUAAUAAAUGUGAGGAUAUACUAAAAUUUAGGUAGUAGAAGGCACUGGGUACA |  |  | 24.1 | 25.7 |

| Sequence | apparent Kd [1] [nM] | apparent Kd [2] [nM] | apparent Kd [3] [nM] | apparent Kd [4] [nM] |
| --- | --- | --- | --- | --- |
| GGAUAGGACAGAGGAUAUACGUGCUAGAGAUACUAGCAAAAUUUCCUCACAUGAGGAUCACCCAUGUAGAAGGCUGUGCUAUCG | 16.4 | 343 |  |  |
| UUCUUUCCUCAUGUACAUGAGGAACAUGAGGAUCACCCAUGUAGAAGGAUUUCAAUUAAAUUAAAAUAGGAUAUACAUAUAUUU | 15.8 | 16.4 |  |  |
| AAAACAUGAGGAUCACCCAUGUAAAGAUCACUUAAUAGUUGUGAGGAUAUACGAUUUUAAAGCUAGUAGAAGGCACUGGGUACA |  |  | 28.1 | 36.1 |
| UGCAGCGUGCACAUGAGGAUCACCCAUGUGCCAGUGAACGCACAGGAUAUGCAAUCGUACGGCUAGCAGAAGGGUGGGUCUCAC |  |  | 7.65 | 6.45 |
| UAAAUACAUGAGGAUCACCCAUGUCAAAAGACAUGAGGAUAUGUACAGACUUCGGUCUGUACAGAAGGCAUGAAUA |  |  | 652 | 46.7 |
| UAAUAAUAAUGAGGAUAUAUACAACAUGAGGAUCACCCAUGUACCCAUGUAGUAGAAGGCAUAUUUUUUGUUAAUAACAUAACU |  |  | 53.8 | 32.1 |
| GUGCGUGGCUAGGAUAUUGUGGGUUUUUGUCAGCGAGAAGGAGCCACAUGAGGAUCACCCAUGUGGUGUUGCUC | 187 | 57.1 |  |  |
| GAUUGACAUGAGGAUCACCCAUGUGAGGAUAUCGGCUGGACCGUGUUGGCUUCCGUUUCGAGAAGGCGCAUAGG | 26.1 | 48.3 |  |  |
| UUAUUAUAUGUAGGAUAUGCGUAUUAUUAUUAUGCAGAAGGACAUGAGGAUCACCCAUGUAUAUUAUUAUUAUAUAUUAUAUAU | 29 | 66.9 |  |  |
| GAAUAGGCAGGAUAUACAUGAGGAUCACCCAUGUGCUUGCGAUAGGCACGUGAACAACGUAGAAGGGCCUUAAC | 33.2 | 149 |  |  |
| GCUGCAUGCAGAGGAUAUAUAACAUGAGGAUCACCCAUGUAAAAUAUAUGGAUAAACCAGAUAGUAUAGAAGGCUGCAUGCAGC | 22.9 | 19.1 |  |  |
| GUACAUGAGCAGAAGGGCAUUUAAUUACAUUUUUAUGUUUAUCAGAUAUGCAGGAUAUGUUAAACAUGAGGAUCACCCAUGUAC |  |  | 196 | 42.6 |
| UGGUACUAGGGAGGAUAUGGGAAGAUACAUGAGGAUCACCCAUGUUUAAGAAUGGCGAGAGGCAACUAGAAGGCCCUAGUACCU |  |  | 271 | 15.6 |
| GGACCGCGCAGAAUUGGCGGCCGGCAGGAUAUGACAUGAGGAUCACCCAUGUGAACUCCAUUGGGUCAGAAGGGCCACGACACA | 21.1 | 66.8 |  |  |
| CACCGUUAAGGAGGAUAUCGUACAUGAGGAUCACCCAUGUAAUAAAUGAGAAUUUCGGAUGUAUGCGAGAAGGCCUAAAUCGGC | 49.5 | 42 |  |  |
| GAUCGUAUCCUAGGAUAUUCAUUAAAACAUGAGGAUCACCCAUGUAAAUUGGGAGAAGGAGGAUACGAUCAACAGCGAAAGCUG |  |  | 35.3 | 6.52 |
| AUAAAGUCAGGAUAUGUAAAAAUAACGAAAGUUAUAAAUAAACAGAAGGGACAUGAGGAUCACCCAUGUAAAAU | 32.3 | 39.6 |  |  |
| GGAGCUCCAGCGCAGGAUAUCGACCCAGGGACAUGAGGAUCACCCAUGUUCCAAAAAAAAUGGGUCGAGAAGGGCGUUGGAGAGCC |  |  | 12.6 | 9.62 |
| GGUAGAGAGCAGGAUAUCUUGGGUAAGUAUCGUAGAGAAGGGCUCACAUGAGGAUCACCCAUGUGGUCCAAGAU | 15.5 | 34.2 |  |  |
| GCCUGGACAGAGAAGGGCUACUCCAACCACAUGAGGAUCACCCAUGUUAGCAGGAUAUCUGGCAGGGCAUCCUCAAUUAUUAAA |  |  | 91.6 | 19.8 |
| AUGCUUCACACAGGAUAUACAUGAGGAUCACCCAUGUGUCCUCCGUAGCUGACACGAGCUACGCGGUAGAAGGGUGUGAAGCAU | 91 | 698 |  |  |
| UAGAUGGGAGGAUAUACGUAGAUGCAGGUUCGUGUGGUGCUACAUGAGGAUCACCCAUGUAGAAGGCCCGUCUU | 14.8 | 48.9 |  |  |
| UAUUAGCUAGGAUAUACAUGAGGAUCACCCAUGUCACGGGUCCACUCAUCCUAUGCGUGUAGAAGGAGCGACCC | 22.9 | 26.6 |  |  |
| CCAUGGCUGUGAGGAUAUGUCUGACAAAGUCAGACAGAAGGUACAUGAGGAUCACCCAUGUGAAGAAAACCACAUUUGCCAUGG | 6 | 6.44 |  |  |
